Laboratory results from article PMC9067284 (RSC Advances, 2019).

How the values were obtained:
PDK3 [1] = molecular target: T1, PDK3 (Homo sapiens, UniProt Q15120); assay: Fluorescence quenching binding study with purified PDK3
Outline: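 Intrinsic tryptophan fluorescence quenching of refolded His-tagged human PDK3 (4 μM) at 25 ± 0.1 °C in 50 mM Tris pH 8.0. Test compounds come from 10–30 mM DMSO stocks and are titrated at 0.1–4.0 μM or 2–12 μM. Excitation 280 nm, emission 300–400 nm, blank subtracted, triplicates averaged. Ka and number of sites come from a modified Stern–Volmer plot.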

PDK3 [2] = molecular target: T1, PDK3; assay: Isothermal titration calorimetry of PDK3 with EA; format: binding; settings: ITC, 25 °C, four-site model
Outline: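 VP-ITC at 25 °C with PDK3 (30 μM) in the cell and 1% v/v DMSO added to the protein. Test compound is injected from the syringe: a 2 μl first injection, then 10 μl injections at 300 s intervals, stirring at 320 rpm. Heat of dilution is subtracted. The isotherm is fitted to a four-set-of-sites model for Ka, n, ΔH and ΔS.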

PDK3 [3] = molecular target: T1, PDK3; assay: Enzyme inhibition assay; format: biochemical
Outline: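 Recombinant full-length human PDK3, His-tagged, expressed in E. coli BL21 Gold, purified from inclusion bodies by Ni-NTA and refolded by dialysis. Enzyme 5 μM with 200 μM ATP and test compound 0–30 μM, 15–20 min at 25 °C in 50 mM Tris, 100 mM NaCl, pH 8.0. Released phosphate read by malachite green at 620 nm against a 0.0–8 nmol phosphate standard curve. Triplicates, at least three independent experiments.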

HepG2 cells = assay: Cell proliferation MTT assay, HepG2; format: cell-based; settings: Homo sapiens, HepG2, 48 h, read-out: IC50, cell growth inhibition
Outline: (§1)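 Cells at 37 °C, 5% CO2: A549 in F12K medium; HepG2 and HEK293 in DMEM with 10% heat-inactivated FBS and 1% penicillin-streptomycin; kept under 30 passages. Test compound at 0–250 μM for 48 h in 200 μl, then MTT with absorbance at 570 nm. Viability is given as % of untreated control and plotted against concentration. Doxorubicin is the positive control.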

A549 cells = assay: Cell proliferation MTT assay, A549; format: cell-based; settings: Homo sapiens, A549, 48 h, read-out: IC50, cell growth inhibition
Outline: as §1

T1 sequence (Q15120 whole entry): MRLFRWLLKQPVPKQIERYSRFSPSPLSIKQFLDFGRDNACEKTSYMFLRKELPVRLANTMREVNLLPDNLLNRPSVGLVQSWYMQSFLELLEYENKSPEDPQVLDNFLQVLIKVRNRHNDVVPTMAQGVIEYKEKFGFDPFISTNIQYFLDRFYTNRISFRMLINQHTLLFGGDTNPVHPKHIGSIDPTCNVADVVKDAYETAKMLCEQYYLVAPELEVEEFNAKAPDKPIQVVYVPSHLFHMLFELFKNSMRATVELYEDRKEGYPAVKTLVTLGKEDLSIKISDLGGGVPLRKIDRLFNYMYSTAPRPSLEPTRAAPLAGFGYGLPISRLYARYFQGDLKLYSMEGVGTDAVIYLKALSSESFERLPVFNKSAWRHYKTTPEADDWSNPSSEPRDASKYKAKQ

With `O=c1oc2c(O)c(O)cc3c(=O)oc4c(O)c(O)cc1c4c23` [Ellagic acid] the Kd (PDK3 [1]) was 0.00373 µM, the “ΔS1 (entropy change)” value (PDK3 [2]; site 1) was “ΔS1 = 9.13 cal mol^−1 deg^−1” and the “ΔS2 (entropy change)” value (PDK3 [2]; site 2) was “ΔS2 = −927 cal mol^−1 deg^−1”. For the same molecule, the “ΔS3 (entropy change)” value (PDK3 [2]; site 3) was “ΔS3 = −1950 cal mol^−1 deg^−1”, the “ΔS4 (entropy change)” value (PDK3 [2]; site 4) was “ΔS4 = −2090 cal mol^−1 deg^−1” and the Kd (PDK3 [2]; Ka1 (association constant), site 1) was 106 µM. For the same molecule, the Kd (PDK3 [2]; Ka2 (association constant), site 2) was 8.47 µM, the Kd (PDK3 [2]; Ka3 (association constant), site 3) was 25.6 µM and the Kd (PDK3 [2]; Ka4 (association constant), site 4) was 33.7 µM. The IC50 (PDK3 [3]) was roughly 5 µM, the IC50 (HepG2 cells) was 36.7 ± 3.22 µM and the IC50 (A549 cells) was 23.4 ± 1.33 µM.
For `CCC(C)(C)C(=O)O[C@H]1C[C@@H](C)C=C2C=C[C@H](C)[C@H](CC[C@@H]3C[C@@H](O)CC(=O)O3)[C@H]21` [Simvastatin, reference compound], the Kd (PDK3 [1]) was 2.59 µM.
In the case of `CC(C)=CCCC(C)=CC=O` (mixture of isomers) [Citral], the Kd (PDK3 [1]) is reported as 0.177 µM.
`C[C@H]1[C@H](C)CC[C@]2(C(=O)O)CC[C@]3(C)C(=CC[C@@H]4[C@@]5(C)CC[C@H](O)C(C)(C)[C@@H]5CC[C@]43C)[C@H]12` [Ursolic acid] was tested, and the Kd (PDK3 [1]) was 1.76 µM.
Work on `CC1(C)O[C@H]2CC(=O)OC[C@]23[C@H]2CC[C@@]4(C)[C@H](c5ccoc5)OC(=O)[C@H]5O[C@]54[C@]2(C)C(=O)C[C@@H]13` [Limonin] yielded a Kd (PDK3 [1]) of 0.0316 µM.
`COc1cc(CNC(=O)CCCC/C=C/C(C)C)ccc1O` [Capsaicin] showed a Kd (PDK3 [1]) of 0.271 µM.
`COc1cc(C=O)ccc1O` [Vanillin] was tested, and the Kd (PDK3 [1]) was 5.62 µM.
